Assay results collected from several papers.
Protocols differ between the studies behind these lines.
Target: Serine/threonine-protein kinase ULK1 (ULK1, Homo sapiens, UniProt O75385)
One construct used (O75385 1-1050): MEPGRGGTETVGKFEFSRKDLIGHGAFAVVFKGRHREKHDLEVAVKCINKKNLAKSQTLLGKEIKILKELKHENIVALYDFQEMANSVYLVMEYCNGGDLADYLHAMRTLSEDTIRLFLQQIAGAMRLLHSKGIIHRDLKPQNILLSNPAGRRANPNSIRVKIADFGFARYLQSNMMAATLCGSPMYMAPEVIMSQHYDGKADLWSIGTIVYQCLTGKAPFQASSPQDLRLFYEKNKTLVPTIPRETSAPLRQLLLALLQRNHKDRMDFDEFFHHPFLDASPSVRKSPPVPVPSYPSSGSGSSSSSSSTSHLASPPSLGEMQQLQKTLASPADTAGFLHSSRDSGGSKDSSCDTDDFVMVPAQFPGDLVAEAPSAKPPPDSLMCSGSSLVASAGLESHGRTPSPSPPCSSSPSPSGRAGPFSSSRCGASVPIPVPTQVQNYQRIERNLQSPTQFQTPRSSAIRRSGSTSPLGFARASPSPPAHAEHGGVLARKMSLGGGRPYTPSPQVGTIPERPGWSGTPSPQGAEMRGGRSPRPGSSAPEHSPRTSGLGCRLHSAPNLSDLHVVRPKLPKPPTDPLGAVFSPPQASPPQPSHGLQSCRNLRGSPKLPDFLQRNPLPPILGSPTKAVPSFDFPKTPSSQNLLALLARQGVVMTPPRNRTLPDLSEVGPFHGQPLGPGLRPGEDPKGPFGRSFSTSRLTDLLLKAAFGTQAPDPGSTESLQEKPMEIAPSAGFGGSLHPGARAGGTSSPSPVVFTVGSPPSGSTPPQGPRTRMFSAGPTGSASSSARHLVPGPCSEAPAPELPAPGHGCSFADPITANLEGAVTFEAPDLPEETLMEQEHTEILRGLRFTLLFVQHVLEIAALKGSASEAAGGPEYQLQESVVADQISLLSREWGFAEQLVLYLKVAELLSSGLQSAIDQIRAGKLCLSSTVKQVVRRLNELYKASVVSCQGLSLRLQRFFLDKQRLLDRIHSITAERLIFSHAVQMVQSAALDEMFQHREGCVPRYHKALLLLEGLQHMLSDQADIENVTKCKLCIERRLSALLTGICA

| Structure (SMILES) | assay | setting | remaining binding [%] |
| --- | --- | --- | --- |
| COc1ccnn2ncc(-c3ccnc(N(C)C)n3)c12 | binding | 1 µM | 100 |
| CCN1CCN(Cc2ccc(C(=O)Nc3ccc(C)c(Oc4ccc5c(c4)CC(=O)N5)c3)cc2C(F)(F)F)CC1 | binding, competition with immobilised ligand | 1 µM | 100 |
| CN(C)c1nccc(-c2cnc3ncccn23)n1 | binding | 1 µM | 71 |
| CNC(=O)[C@@H]1CC[C@@H](n2c(-c3ccc4cnccc4c3)nc3ccc(C(=O)NCc4cccc(C(N)=O)c4)cc32)C1 | binding, competition with immobilised ligand | 1 µM | 100 |
| Cc1noc([C@H]2C[C@@H](c3ccc(C(F)(F)F)cc3)CN(C(=O)N3CCS(=O)(=O)C3)C2)n1 | cell-free assay, competition with immobilised ligand | 1 µM | 85 |
| Cc1cnn2ncc(-c3ccnc(N(C)C)n3)c2c1 | binding | 1 µM | 100 |
| O=C(c1ccc(Nc2nccc(-c3cc4ccccc4s3)n2)cc1)N1CCC(N2CCCC2)CC1 | binding, competition with immobilised ligand | 1 µM | 50 |
| Nc1ncc2c(n1)-c1c([nH]c3ccc(C#CC4CC4)cc13)CCCC2 | binding, competition with immobilised ligand | 1 µM | 92 |
| O=C(c1ccc(Nc2ncc(Cl)c(-c3ccc(Cl)s3)n2)cc1)N1CCC(N2CCCC2)CC1 | binding, competition with immobilised ligand | 1 µM | 1.8 |
| c1ccc(N2CCN(Cc3nc4ccccc4[nH]3)CC2)nc1 | binding, competition with immobilised ligand | 1 µM | 100 |
| CN(C)c1ncc(F)c(-c2cnn3ncccc23)n1 | binding | 1 µM | 80 |
| c1cncc(-c2cccc(Nc3nccc(NC4CCCCC4)n3)c2)c1 | binding, competition with immobilised ligand | 10 µM | 100 |
| O=C(NCC1CCOCC1)c1n[nH]cc1NC(=O)c1c(F)cccc1F | binding, competition with immobilised ligand | 1 µM | 86 |
| CN(C)C(=O)Cn1cc(-c2nc([C@@](C)(c3ccc(-c4cnc(N)nc4)cc3)C3CC3)no2)cn1 | cell-free assay, competition with immobilised ligand | 1 µM | 77 |
| CN(C)c1nccc(-c2cnn3ncccc23)n1 | binding | 1 µM | 96 |
| O=C1CCc2cc(Nc3cc(OC4CCOCC4)c([N+](=O)[O-])cc3Cl)ccc2N1 | cell-free assay, competition with immobilised ligand | 1 µM | 87 |
| N[C@H]1CCN(c2nccc(-c3cnn4ncccc34)n2)C1 | binding | 1 µM | 100 |
| CNCc1ccccc1-c1csc([C@H](C)Nc2nc(C)nc3cc(OC)c(OC)cc23)c1 | cell-free assay, competition with immobilised ligand | 1 µM | 91 |
| COc1cnc(Nc2cccc(S(N)(=O)=O)c2)nc1N1CCN(c2ccccc2)C(=O)C1 | binding, competition with immobilised ligand | 1 µM | 67 |
| Cc1cnc(Nc2ccc(C(=O)N3CCC(N4CCCC4)CC3)cc2)nc1-c1cc2ccccc2s1 | binding, competition with immobilised ligand | 1 µM | 1.2 |
| CC1=C(C#N)C(c2ccc3c(c2)c(NC(=O)c2ccccc2C)nn3C)C(C#N)=C(C)N1 | cell-free assay, competition with immobilised ligand | 1 µM | 86 |
